# Tested on: Bacillus cereus
# Assay: Antibacterial activity against Bacillus cereus clinical isolate after 24 hrs by iodonitrotetrazolium chloride dye based microdilution assay
# Format: functional
# Settings: not given
# Outline: (§1)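 Fresh overnight cultures adjusted spectrophotometrically to 1×10^5 CFU/mL, giving 1.0×10^4 CFU per well in tryptic soy broth. Compounds were dissolved in 5% DMSO and tested at 0.001-1.0 mg/ml by serial dilution; 5% DMSO was the negative control. After 24 h at 37 °C, 0.2 mg/mL INT solution was added for 30 min at 37 °C and OD read at 655 nm. MIC is the lowest concentration giving significant growth inhibition versus the positive control. Duplicates, repeated three times.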
row,MIC [µM],SMILES
1,27.5,Cc1ccc2c(c1)-c1c(ssc1=S)C(C)(C)N2C(=O)CSc1nn(-c2ccccc2)c(=S)s1

# Tested on: Bacillus cereus
# Assay: Bactericidal activity against Bacillus cereus clinical isolate incubated for 24 hrs followed by re-plating on tryptic soy broth
# Format: functional
# Settings: not given
# Outline: (§2)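 Bacteria were grown in tryptic soy broth, 1.0×10^4 CFU per well, with compounds in 5% DMSO at 0.001-1.0 mg/ml for 24 h at 37 °C. Then 10 µL was subcultured into fresh TSB. MBC is the lowest concentration showing no growth after subculture, taken as 99.5% kill of the original inoculum. Duplicates, repeated three times.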
row,SMILES,MBC [µM]
1,Cc1ccc2c(c1)-c1c(ssc1=S)C(C)(C)N2C(=O)CSc1nn(-c2ccccc2)c(=S)s1,55

# Tested on: Micrococcus flavus
# Assay: Antibacterial activity against Micrococcus flavus ATCC 10240 after 24 hrs by iodonitrotetrazolium chloride dye based microdilution method
# Format: functional
# Settings: ATCC 10240, 24 h
# Outline: as §1
row,MIC [µM],SMILES
1,27.5,Cc1ccc2c(c1)-c1c(ssc1=S)C(C)(C)N2C(=O)CSc1nn(-c2ccccc2)c(=S)s1

# Tested on: Micrococcus flavus
# Assay: Bactericidal activity against Micrococcus flavus ATCC 10240 incubated for 24 hrs followed by re-plating on tryptic soy broth
# Format: functional
# Settings: ATCC 10240, 24 h
# Outline: as §2
row,SMILES,MBC [µM]
1,Cc1ccc2c(c1)-c1c(ssc1=S)C(C)(C)N2C(=O)CSc1nn(-c2ccccc2)c(=S)s1,55

# Tested on: Staphylococcus aureus
# Assay: Antibacterial activity against Staphylococcus aureus ATCC 6538 after 24 hrs by iodonitrotetrazolium chloride dye based microdilution method
# Format: functional
# Settings: ATCC 6538, 24 h
# Outline: as §1
row,MIC [µM],SMILES
1,27.5,Cc1ccc2c(c1)-c1c(ssc1=S)C(C)(C)N2C(=O)CSc1nn(-c2ccccc2)c(=S)s1

# Tested on: Staphylococcus aureus
# Assay: Bactericidal activity against Staphylococcus aureus ATCC 6538 incubated for 24 hrs followed by re-plating on tryptic soy broth
# Format: functional
# Settings: ATCC 6538, 24 h
# Outline: as §2
row,SMILES,MBC [µM]
1,Cc1ccc2c(c1)-c1c(ssc1=S)C(C)(C)N2C(=O)CSc1nn(-c2ccccc2)c(=S)s1,55

# Tested on: Listeria monocytogenes
# Assay: Antibacterial activity against Listeria monocytogenes NCTC 7973 after 24 hrs by iodonitrotetrazolium chloride dye based microdilution method
# Format: functional
# Settings: NCTC 7973, 24 h
# Outline: as §1
row,MIC [µM],SMILES
1,27.5,Cc1ccc2c(c1)-c1c(ssc1=S)C(C)(C)N2C(=O)CSc1nn(-c2ccccc2)c(=S)s1

# Tested on: Listeria monocytogenes
# Assay: Bactericidal activity against Listeria monocytogenes NCTC 7973 incubated for 24 hrs followed by re-plating on tryptic soy broth
# Format: functional
# Settings: NCTC 7973, 24 h
# Outline: as §2
row,SMILES,MBC [µM]
1,Cc1ccc2c(c1)-c1c(ssc1=S)C(C)(C)N2C(=O)CSc1nn(-c2ccccc2)c(=S)s1,55

# Tested on: Enterobacter cloacae
# Assay: Antibacterial activity against Enterobacter cloacae clinical isolate after 24 hrs by iodonitrotetrazolium chloride dye based microdilution method
# Format: functional
# Settings: not given
# Outline: as §1
row,MIC [µM],SMILES
1,27.5,Cc1ccc2c(c1)-c1c(ssc1=S)C(C)(C)N2C(=O)CSc1nn(-c2ccccc2)c(=S)s1

# Tested on: Enterobacter cloacae
# Assay: Bactericidal activity against Enterobacter cloacae incubated for 24 hrs followed by re-plating on tryptic soy broth
# Format: functional
# Settings: not given
# Outline: as §2
row,SMILES,MBC [µM]
1,Cc1ccc2c(c1)-c1c(ssc1=S)C(C)(C)N2C(=O)CSc1nn(-c2ccccc2)c(=S)s1,55

# Tested on: Pseudomonas aeruginosa
# Assay: Antibacterial activity against Pseudomonas aeruginosa ATCC 27853 after 24 hrs by iodonitrotetrazolium chloride dye based microdilution method
# Format: functional
# Settings: ATCC 27853, 24 h
# Outline: as §1
row,MIC [µM],SMILES
1,27.5,Cc1ccc2c(c1)-c1c(ssc1=S)C(C)(C)N2C(=O)CSc1nn(-c2ccccc2)c(=S)s1

# Tested on: Pseudomonas aeruginosa
# Assay: Bactericidal activity against Pseudomonas aeruginosa ATCC 27853 incubated for 24 hrs followed by re-plating on tryptic soy broth
# Format: functional
# Settings: ATCC 27853, 24 h
# Outline: as §2
row,SMILES,MBC [µM]
1,Cc1ccc2c(c1)-c1c(ssc1=S)C(C)(C)N2C(=O)CSc1nn(-c2ccccc2)c(=S)s1,55

# Tested on: Salmonella typhimurium
# Assay: Antibacterial activity against Salmonella typhimurium ATCC 13311 after 24 hrs by iodonitrotetrazolium chloride dye based microdilution method
# Format: functional, Salmonella enterica subsp. enterica serovar Typhimurium
# Settings: Salmonella enterica, ATCC 13311, 24 h
# Outline: as §1
row,MIC [µM],SMILES
1,27.5,Cc1ccc2c(c1)-c1c(ssc1=S)C(C)(C)N2C(=O)CSc1nn(-c2ccccc2)c(=S)s1

# Tested on: Salmonella typhimurium
# Assay: Bactericidal activity against Salmonella typhimurium ATCC 13311 incubated for 24 hrs followed by re-plating on tryptic soy broth
# Format: functional, Salmonella enterica subsp. enterica serovar Typhimurium
# Settings: Salmonella enterica, ATCC 13311, 24 h
# Outline: as §2
row,SMILES,MBC [µM]
1,Cc1ccc2c(c1)-c1c(ssc1=S)C(C)(C)N2C(=O)CSc1nn(-c2ccccc2)c(=S)s1,55

# Tested on: Escherichia coli
# Assay: Antibacterial activity against Escherichia coli ATCC 35210 after 24 hrs by iodonitrotetrazolium chloride dye based microdilution method
# Format: functional
# Settings: ATCC 35210, 24 h
# Outline: as §1
row,MIC [µM],SMILES
1,27.5,Cc1ccc2c(c1)-c1c(ssc1=S)C(C)(C)N2C(=O)CSc1nn(-c2ccccc2)c(=S)s1

# Tested on: Escherichia coli
# Assay: Bactericidal activity against Escherichia coli ATCC 35210 incubated for 24 hrs followed by re-plating on tryptic soy broth
# Format: functional
# Settings: ATCC 35210, 24 h
# Outline: as §2
row,SMILES,MBC [µM]
1,Cc1ccc2c(c1)-c1c(ssc1=S)C(C)(C)N2C(=O)CSc1nn(-c2ccccc2)c(=S)s1,55
